Measured values reported in ChEMBL document CHEMBL1156517, “Targeting thyroid hormone receptor-beta agonists to the liver reduces cholesterol and triglycerides and improves the therapeutic index” (Proc Natl Acad Sci U S A, 2007).
Calls of active or inactive are those of the source. The calls are words filed in the database; no cut-off is given here.

Tests used:
[1] = system: Mus musculus; test: Decrease in plasma triglyceride level in diet-induced obese C57BL/6 mouse at 3 mg/kg/day, po after 14 days; format: functional; set-up: scale not given: the % may be the effect or the level left
Outline: (§1)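 DIO mice were male C57BL/6 fed a 60%-fat (by kcal) diet from about 4 weeks of age for about 170 days. They were grouped (n = 8) to match cholesterol and body weight. Dosing was oral, once daily for 2 weeks, in 0.5% CMC/1% Lutrol F68. At kill, blood was taken by cardiac puncture for plasma TGs. The liver was removed and weighed, and hepatic TGs were measured.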

[2] = system: Rattus norvegicus; test: Effect on plasma insulin level in Sprague-Dawley rat at 10 mg/kg/day, po after 8 days; format: functional
[3] = system: Mus musculus; test: Reduction in plasma cholesterol level in diet-induced obese C57BL/6 mouse at 3 mg/kg/day, po; format: functional; set-up: scale not given: the % may be the effect or the level left
Outline: (§2)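 Male C57BL/6 mice, about 4 weeks old, fed a high-fat diet (60% kcal fat) for about 170 days. Assigned to groups (n = 8) matched for cholesterol and body weight. Dosed orally once daily in 0.5% CMC/1% Lutrol F68 for 2 weeks. Baseline blood taken by tail nick. At end, cardiac-puncture blood used for cholesterol, TGs, glucose and thyroid hormones; liver weighed and hepatic TGs measured.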

[4] = system: Mus musculus; test: Reduction in plasma cholesterol level in po dosed diet-induced obese C57BL/6 mouse after 2 weeks; format: functional; set-up: scale not given: the % may be the effect or the level left; outline: as §2
[5] = system: Mus musculus; test: Decrease in cholesterol level in wild-type C57BL/6 mouse at 5 mg/kg/day once daily for 7 days; format: functional, organism-based
[6] = system: Mus musculus; test: Decrease in cholesterol level in wild-type C57BL/6 mouse at 0.5 mg/kg/day once daily for 7 days; format: functional, organism-based
[7] = system: Rattus norvegicus; test: Toxicity in Sprague-Dawley rat assessed as suppression of thyroid hormone axis measured by decrease in free 3,5,3',5'-tetraiodo-L-thyronine level at 30 mg/kg, po after 7 weeks; format: organism-based; set-up: dose 30 mg/kg, route oral; settings: in vivo, 1176 h
Outline: (§3)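 Male SD rats (n = 5–6 per group; baseline group n = 8) given vehicle (0.5% CMC/1% Lutrol F68) or drug orally once daily. One group per cohort weighed and killed by decapitation without anesthesia after 1, 2, 4 and 7 weeks. Trunk-blood serum assayed for total/free T3 and T4; TSH by [125I] radioimmunoassay with magnetic separation. Pituitary TSHβ mRNA also measured.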

[8] = system: Rattus norvegicus; test: Toxicity in Sprague-Dawley rat assessed as suppression of thyroid hormone axis measured by decrease in serum TSH level at 30 mg/kg, po after 7 weeks; format: organism-based; set-up: dose 30 mg/kg, route oral; settings: in vivo, 1176 h
[9] = system: Rattus norvegicus; test: Increase in hepatic LDLR mRNA level in thyroidectomized Sprague-Dawley rat at 5 mg/kg after 24 hrs by RT-PCR relative to control; format: functional
Outline: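 Male thyroidectomized SD rats given 5 mg/kg, with a parallel T₃ arm at 0.5 mg/kg. Hepatic LDLR mRNA quantified by quantitative real-time PCR.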

[10] = system: Rattus norvegicus; test: Effect on type 1 iodothyronine deiodinase mRNA expression in po dosed Sprague-Dawley rat liver; format: functional, organism-based; settings: TDE = time-dependent effect
Outline: (§4)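 Killed 3, 8 and 24 h post-dose under 2.5% isoflurane. Pituitary and thyroid snap-frozen; liver, heart, soleus, spleen and kidney freeze-clamped. mRNA by quantitative real-time PCR, expressed as fold-change vs vehicle.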

[11] = system: Mus musculus; test: Decrease in liver triglyceride level in diet-induced obese C57BL/6 mouse at 3 mg/kg/day, po after 14 days; format: functional; set-up: scale not given: the % may be the effect or the level left; outline: as §1
[12] = Inhibition of CYP3A in Sprague-Dawley rat liver microsome at 10 uM; format: ADME; settings: microsomes
[13] = system: Rattus norvegicus; test: Effect on plasma insulin level in Sprague-Dawley rat at 50 mg/kg/day, po after 8 days; format: functional
[14] = system: Mus musculus; test: Decrease in liver weight in po dosed diet-induced obese C57BL/6 mouse after 14 days; format: functional; set-up: scale not given: the % may be the effect or the level left; outline: as §1
[15] = system: Mus musculus; test: Decrease in body weight in diet-induced obese C57BL/6 mouse at 30 mg/kg/day, po; format: functional; set-up: scale not given: the % may be the effect or the level left
[16] = system: Mus musculus; test: Effect on hepatic LDLR mRNA level in wild-type C57BL/6 mouse at 5 mg/kg/day once daily for 7 days; format: functional
[17] = system: Rattus norvegicus; test: Effect on malic enzyme mRNA expression in po dosed Sprague-Dawley rat liver; format: functional, organism-based; settings: TDE = time-dependent effect; outline: as §4
[18] = system: CYP3A; test: (§5) Activity of CYP3A in Sprague-Dawley rat liver microsome; format: ADME; settings: Sprague-Dawley, liver microsomes
[19] = as §5; format: ADME; settings: microsomes
[20] = system: Rattus norvegicus; test: Effect on plasma fatty acid level in Sprague-Dawley rat at 1 mg/kg/day, po after 8 days; format: functional
[21] = system: Rattus norvegicus; test: Effect on food intake in Sprague-Dawley rat at 10 mg/kg/day, po after 8 days; format: functional
[22] = system: Mus musculus; test: Decrease in plasma triglyceride level in po dosed diet-induced obese C57BL/6 mouse after 14 days; format: functional; set-up: scale not given: the % may be the effect or the level left; outline: as §1
[23] = system: Rattus norvegicus; test: Effect on fasting blood glucose level in Sprague-Dawley rat at 50 mg/kg/day, po after 8 days by oral glucose tolerance test; format: functional
[24] = system: Mus musculus; test: Decrease in cholesterol level in LDLR deficient C57BL/6 mouse at 0.5 mg/kg/day once daily for 7 days; format: functional, organism-based
[25] = system: Rattus norvegicus; test: Effect on SREBP-1c mRNA expression in po dosed Sprague-Dawley rat liver; format: functional, organism-based; settings: TDE = time-dependent effect
[26] = system: Mus musculus; test: Effect on hepatic LDLR mRNA level in diet-induced obese C57BL/6 mouse at 10 mg/kg, po after 3 hrs by RT-PCR; format: functional
Outline: (§6)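 Single oral dose in male DIO mice: C57BL/6 mice, about 4 weeks old at start, fed a 60% fat (by kcal) diet for about 170 days. Hepatic LDLR mRNA read out at early time points (3 and 8 h) after dosing.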

[27] = system: Rattus norvegicus; test: Effect on body weight in Sprague-Dawley rat at 10 mg/kg/day, po after 8 days; format: functional
[28] = system: Mus musculus; test: Effect on hepatic LDLR mRNA level in diet-induced obese C57BL/6 mouse at 10 mg/kg, po after 8 hrs by RT-PCR; format: functional; outline: as §6
[29] = system: Hepatocyte; test: Cmax per10'6 cells in Sprague-Dawley rat hepatocytes at 10 uM; format: ADME, Liver; set-up: dose 10 uM
Outline: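 Freshly isolated rat hepatocytes were incubated with compound. Intracellular levels of the active phosphonate were followed over time and expressed per 10⁶ cells, giving Cmax and tmax.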

[30] = Clearance in Sprague-Dawley rat at 3 mg/kg, iv; format: ADME, organism-based; set-up: dose 3 mg/kg, route intravenous; settings: in vivo
Outline: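 Male SD rats received a single i.v. dose. Clearance and other PK parameters came from plasma concentration–time profiles of both the prodrug and the active phosphonate, values reported as mean ± SEM.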

[31] = system: Rattus norvegicus; test: Effect on fasting blood glucose level in Sprague-Dawley rat at 1 mg/kg/day, po after 8 days by oral glucose tolerance test; format: functional
[32] = biological target: Thyroid hormone receptor alpha (Homo sapiens, UniProt P10827); test: Displacement of [125I]T3 from recombinant thyroid hormone receptor alpha expressed in sf9 cells by scintillation proximity assay
Sequence of Thyroid hormone receptor alpha (P10827 whole entry): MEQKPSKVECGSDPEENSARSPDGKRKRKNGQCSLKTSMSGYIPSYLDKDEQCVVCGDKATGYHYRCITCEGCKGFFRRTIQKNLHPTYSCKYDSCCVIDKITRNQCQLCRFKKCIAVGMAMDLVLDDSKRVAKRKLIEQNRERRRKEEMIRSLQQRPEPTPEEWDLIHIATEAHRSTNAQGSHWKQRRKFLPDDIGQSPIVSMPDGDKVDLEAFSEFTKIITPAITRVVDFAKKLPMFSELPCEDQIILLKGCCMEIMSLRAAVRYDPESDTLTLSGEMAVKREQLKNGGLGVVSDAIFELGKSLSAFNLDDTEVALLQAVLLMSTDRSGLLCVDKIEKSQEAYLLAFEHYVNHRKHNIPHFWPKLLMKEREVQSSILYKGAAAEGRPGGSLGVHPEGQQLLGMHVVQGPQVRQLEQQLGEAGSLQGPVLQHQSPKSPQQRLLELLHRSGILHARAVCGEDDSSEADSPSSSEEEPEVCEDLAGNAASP

[33] = system: Rattus norvegicus; test: Effect on plasma insulin level in Sprague-Dawley rat at 1 mg/kg/day, po after 8 days; format: functional
[34] = system: Mus musculus; test: Reduction in blood glucose level in po dosed diet-induced obese C57BL/6 mouse; format: functional, organism-based; outline: as §2
[35] = system: Mus musculus; test: Decrease in cholesterol level in LDLR deficient C57BL/6 mouse at 5 mg/kg/day once daily for 7 days; format: functional, organism-based
[36] = system: Rattus norvegicus; test: Effect on LDLR mRNA expression in po dosed Sprague-Dawley rat liver; format: functional, organism-based; settings: TDE = time-dependent effect
[37] = system: Rattus norvegicus; test: Effect on plasma fatty acid level in Sprague-Dawley rat at 10 mg/kg/day, po after 8 days; format: functional
[38] = biological target: Thyroid hormone receptor beta (Homo sapiens, UniProt P10828); test: Displacement of [125I]T3 from recombinant thyroid hormone receptor beta expressed in sf9 cells by scintillation proximity assay
Sequence of Thyroid hormone receptor beta (P10828 whole entry): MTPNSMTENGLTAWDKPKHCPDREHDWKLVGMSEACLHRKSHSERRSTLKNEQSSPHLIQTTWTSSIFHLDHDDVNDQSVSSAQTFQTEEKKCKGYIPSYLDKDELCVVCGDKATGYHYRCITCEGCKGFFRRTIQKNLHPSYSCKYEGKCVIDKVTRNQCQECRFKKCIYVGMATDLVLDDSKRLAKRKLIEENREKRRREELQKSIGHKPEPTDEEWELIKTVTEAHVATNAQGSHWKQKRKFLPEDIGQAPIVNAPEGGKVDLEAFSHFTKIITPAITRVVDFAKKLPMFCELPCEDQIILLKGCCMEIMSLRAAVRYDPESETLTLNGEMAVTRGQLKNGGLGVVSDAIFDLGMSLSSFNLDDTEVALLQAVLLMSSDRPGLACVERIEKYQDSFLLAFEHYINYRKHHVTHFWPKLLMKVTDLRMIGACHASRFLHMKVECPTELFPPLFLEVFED

[39] = system: Rattus norvegicus; test: Effect on plasma fatty acid level in Sprague-Dawley rat at 50 mg/kg/day, po after 8 days; format: functional
[40] = system: Rattus norvegicus; test: Effect on fasting blood glucose level in Sprague-Dawley rat at 10 mg/kg/day, po after 8 days by oral glucose tolerance test; format: functional
[41] = Volume of distribution in Sprague-Dawley rat at 3 mg/kg, iv; format: ADME, organism-based; set-up: dose 3 mg/kg, route intravenous; settings: in vivo
[42] = system: Rattus norvegicus; test: Toxicity in Sprague-Dawley rat assessed as suppression of thyroid hormone axis measured by decrease in TSH-beta mRNA level at 30 mg/kg, po after 7 weeks; format: organism-based; set-up: dose 30 mg/kg, route oral; settings: in vivo, 1176 h; outline: as §3
[43] = system: Rattus norvegicus; test: Effect on body weight in Sprague-Dawley rat at 1 mg/kg/day, po after 8 days; format: functional
[44] = system: Rattus norvegicus; test: Effect on body weight in Sprague-Dawley rat at 50 mg/kg/day, po after 8 days; format: functional
[45] = system: Mus musculus; test: Decrease in liver triglyceride level in po dosed diet-induced obese C57BL/6 mouse after 14 days; format: functional; set-up: scale not given: the % may be the effect or the level left; outline: as §1
[46] = species: Rattus norvegicus; test: Reduction in plasma cholesterol level in cholesterol fed Sprague-Dawley rat; format: functional
[47] = system: Mus musculus; test: Effect on hepatic LDLR mRNA level in LDLR deficient C57BL/6 mouse at 5 mg/kg/day once daily for 7 days; format: functional
[48] = system: Rattus norvegicus; test: Effect on food intake in Sprague-Dawley rat at 1 mg/kg/day, po after 8 days; format: functional
[49] = system: Rattus norvegicus; test: Toxicity in Sprague-Dawley rat assessed as suppression of thyroid hormone axis measured by decrease in total 3,5,3',5'-tetraiodo-L-thyronine level at 30 mg/kg, po after 7 weeks; format: organism-based; set-up: dose 30 mg/kg, route oral; settings: in vivo, 1176 h
[50] = system: Rattus norvegicus; test: Effect on food intake in Sprague-Dawley rat at 50 mg/kg/day, po after 8 days; format: functional

Cc1cc(OCP2(=O)OCC[C@@H](c3cccc(Cl)c3)O2)cc(C)c1Cc1ccc(O)c(C(C)C)c1 (stereo not given in full) [MB07811]
Activity [1]: 38%
Activity [2]: 0.342 ng/mL
Activity [3]: 51%
Activity [4]: 61%
Activity [5]: Active
Activity [6]: Active
Activity [7]: Active
Activity [8]: Active
fold change (FC) [9]: 21.063
Activity [10]: tde
Activity [11]: 69%
Activity [12]: Not Active
Activity [13]: 0.402 ng/mL
Activity [14]: 42%
Activity [15]: 3%
Activity [16]: -31.8%
Activity [17]: tde
Km [18]: 18.8 µM
Vmax [19]: 2.74 nmol/min/mg
Activity [20]: 0.454 mM
Activity [21]: 14.6%
Activity [22]: 40%
Activity [23]: -0.5 mg/dL
Activity [24]: inactive
Activity [25]: tde
fold change (FC) [26]: 1.23
Activity [27]: 37.9 g
fold change (FC) [28]: 2.01
Cmax [29]: 1.03 nmol
clearance [30]: 193 mL/min/kg
Activity [31]: 9 mg/dL
Ki [32]: 12.5 µM
Activity [33]: 0.424 ng/mL
Activity [34]: Active
Activity [35]: inactive
Activity [36]: tde
Activity [37]: 0.541 mM
Ki [38]: 14.6 µM
Activity [39]: 0.524 mM
Activity [40]: 11.8 mg/dL
Vd [41]: 14.8 L/kg
Activity [42]: Active
Activity [43]: 42.8 g
Activity [44]: 49.3 g
Activity [45]: 42%
ED50 [46]: 0.4 mg/kg
Activity [47]: -10.8%
Activity [48]: 15.1%
Activity [49]: Active
Activity [50]: 15.6%
